These results are taken from PMC4635973 (Journal of medicinal chemistry, 2015).

Entries after “also recorded” stand apart in the source; their conditions may differ.

In data set [1] the test system is activin A-mediated ovarian cell proliferation. In words: Ovary ex vivo culture and BrdU assay. Type of data set: cell-based, mouse. The settings on record: 1 nM activin A, ovaries of 4-day-old CD1 mice, 4 days. Summed up:
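Ovaries from 4-day-old CD1 mice were cultured on 0.4-µm membrane inserts in DMEM/F12 with 0.03% BSA for 4 days. Treatments: 1 nM activin A with DMSO, 200 µM test compound, 4 nM Fst288 or 8 nM inhibin A. Then 10 µM BrdU for 24 h. Genomic DNA (150 ng, heat-denatured) was dot-blotted, probed with anti-BrdU and HRP secondary, detected by ECL and quantified by densitometry. Three independent experiments; one-way ANOVA with Tukey test.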
On the technique in general: Dividing cells build labelled thymidine or BrdU into new DNA.

The next data set concerns ovariectomized mice. In words: Kidney and liver histology and behavior of treated ovariectomized mice. Type of data set: in vivo, mouse. A digest of the protocol: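 Ovariectomized 12-week-old CD1 mice received s.c. vehicle or 60 mg/kg test compound twice daily for 2 days (4 doses). Kidney and liver were fixed in Modified Davidson's fixative for 5 days at 4 °C, embedded in paraffin and stained with H&E.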

Data set [2] addresses T1, activin A binding to ActRIIA-ECD-Fc (Homo sapiens, UniProt P08476).
T1 sequence (P08476 311-426): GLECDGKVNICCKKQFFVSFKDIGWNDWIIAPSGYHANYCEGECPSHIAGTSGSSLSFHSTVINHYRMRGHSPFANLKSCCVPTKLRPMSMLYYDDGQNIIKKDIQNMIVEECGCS
In words: Blitz competition binding: activin A with ActRIIA-ECD-Fc. The settings on record: 25 µM compound, activin A 1.6 µM. A digest of the protocol:
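Protein A biosensor (Blitz) loaded with ActRIIA-ECD-Fc, then dipped into activin A (final 1.6 µM) with solvent control or a single 25 µM test compound. Association was 120 s and dissociation 120 s in PBS. Real-time wavelength shift recorded.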

The subject of data set [3] is activin A-stimulated FSHβ promoter activation in −338FSHβ-luc LβT2 cells. The experiment in a line: −338FSHβ-Luc LβT2 cell luciferase assay. The class given is cell-based. The settings on record: Mus musculus, 6 h, read-out: IC50 for activin A (selectivity test).
Data set [4] deals with T2, myostatin/ActRIIA-ECD complex binding with ALK4-ECD-Fc (Homo sapiens, UniProt O14793).
T2 sequence (O14793 267-375): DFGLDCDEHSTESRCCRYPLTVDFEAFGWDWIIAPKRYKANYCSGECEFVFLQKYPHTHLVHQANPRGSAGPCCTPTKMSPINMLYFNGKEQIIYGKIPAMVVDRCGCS
In words: Blitz competition binding: myostatin/ActRIIA-ECD complex with ALK4-ECD-Fc. The settings on record: 25 µM compound. A digest of the protocol: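 Myostatin and ActRIIA-ECD were premixed 1:2 molar, final 1.6 µM in PBS. Binding was to ALK4-ECD-Fc immobilized on a protein A Blitz biosensor (50 ng/mL, 120 s). Sensor dipped into complex with solvent or 25 µM test compound; 120 s association, 120 s dissociation in PBS. Wavelength shift recorded.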

Data set [5] has as its system myostatin signaling in the −338FSHβ-Luc LβT2 cell line. The experiment in a line: −338FSHβ-Luc LβT2 cell luciferase assay. The class given is cell-based, mouse. Particulars: −338FSHβ-Luc LβT2 luciferase assay. A digest of the protocol:
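Stably transfected −338FSHβ-Luc LβT2 cells (5 × 10^4/well) were treated for 6 h at 37 °C in serum-free, phenol red-free DMEM-F12 with 1% P/S. Treatments: 0.2 nM activin A or 0.2 nM myostatin with DMSO or a test-compound dilution series. Luciferase measured in lysates. Triplicates in three experiments. IC50 from sigmoidal variable-slope fit, reported as means ± SD.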

Data set [6] has as its system activin-stimulated FSH in ovariectomized mice. The experiment in a line: Serum FSH in ovariectomized mice. The class given is in vivo, mouse. Particulars: 15 mg/kg s.c. every 12 h, 4 doses. Summed up: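 Ovariectomized 12-week-old CD1 mice received s.c. test compound (15, 30 or 60 mg/kg) or vehicle (TBS or DMSO) twice daily for 2 days (4 doses). Fst288 control: 200 µg/kg, 3 doses. Serum FSH was measured by ELISA (sensitivity 0.35mIU/mL, 450 nm) as % of vehicle mean. 5–7 mice per group, 10 controls; one-way ANOVA with Tukey test.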

Data set [7] deals with T3, activin A/ActRIIA-ECD complex binding to ALK4-ECD-Fc (Homo sapiens, UniProt P08476).
T3 sequence (P08476 311-426): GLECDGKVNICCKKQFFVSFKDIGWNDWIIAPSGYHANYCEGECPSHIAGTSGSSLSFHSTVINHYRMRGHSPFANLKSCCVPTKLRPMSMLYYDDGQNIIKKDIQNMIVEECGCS
The experiment in a line: Blitz competition binding: activin A/ActRIIA-ECD complex with ALK4-ECD-Fc. Particulars: 25 µM compound, complex 1.6 µM. Summed up: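 ALK4-ECD-Fc (50 ng/mL) was immobilized on a protein A Blitz biosensor for 120 s. Activin A and ActRIIA-ECD were premixed 1:2 molar, final 1.6 µM in PBS. The sensor was dipped into this complex with solvent or test compound (0.4, 1.6, 6.25, 25 µM) for 120 s association, then 120 s dissociation in PBS. Real-time wavelength shift recorded.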

Take `CC(C)(O)C#Cc1ccc(CN2CCC[C@@H](CCC(=O)N3CCOCC3)C2)s1` [NUCC-474]: the “Inhibition of exogenous activin A-mediated ovarian cell proliferation (BrdU)” value (shortened to “Inhibition”) in data set [1] (200 µM compound) is given as “only partially inhibited”.

As usually defined, the IC50 is the concentration at which inhibition is half-maximal. `CCn1c(-c2cccnc2)nc2cc(NC(=O)COC)cc(C(=O)NCc3ccccc3)c21` [NUCC-555]: the “Histopathology of the kidney and liver tissue (H&E)” value with ovariectomized mice (60 mg/kg s.c. twice daily, 4 doses, ovariectomized mice) is reported as “unchanged”. Also, the Behavior after injection result in the data set on ovariectomized mice (s.c. injection, ovariectomized mice) is “normal behavior”. In the data set with ovariectomized mice (treated mice, efficacy studies), the “Adverse effects in efficacy studies” value is “No adverse effects”. Besides, the “Interference with activin A binding with ActRIIA-ECD-Fc” value in data set [2] is recorded as “weakly interfere”. For the same molecule, in data set [3], the IC50 turned out to be 5.37 ± 4.01 µM. In addition, in data set [4], the “Blocking of myostatin/ActRIIA complex binding with ALK4” value was “no blocking activity”. Further, the “Selectivity, IC50 for activin A versus IC50 for myostatin” value in data set [5] is listed as ~10 fold. Besides, the “Effect on serum FSH levels compared with control” value in data set [6] is “no significant effect”. In data set [1] (200 µM compound), the “Inhibition” value is recorded as “completely inhibited”. In data set [7], the “Antagonism of activin A/ActRIIA-ECD complex binding with ALK4-ECD-Fc” value was “nearly complete antagonist; also recorded: completely blocked”.

B1: inhibin A: Purified inhibin A, naturally occurring activin antagonist, positive control in ovary culture (protein, UniProt P05111 233-366; P08476 311-426, looked up)
Inhibin alpha chain: STPLMSWPWSPSALRLLQRPPEEPAAHANCHRVALNISFQELGWERWIVYPPSFIFHYCHGGCGLHIPPNLSLPVPGAPPTPAQPYSLLPGAQPCCAALPGTMRPLHVRTTSDGGYSFKYETVPNLLTQHCACI
Inhibin beta A chain: GLECDGKVNICCKKQFFVSFKDIGWNDWIIAPSGYHANYCEGECPSHIAGTSGSSLSFHSTVINHYRMRGHSPFANLKSCCVPTKLRPMSMLYYDDGQNIIKKDIQNMIVEECGCS
For B1, the “Inhibition” value in data set [1] (8 nM) is given as “completely inhibited”.
